In ChEMBL document CHEMBL1221266, “Synthesis and SAR of novel, 4-(phenylsulfamoyl)phenylacetamide mGlu4 positive allosteric modulators (PAMs) identified by functional high-throughput screening (HTS)” (Bioorg Med Chem Lett, 2010):

Legend:
[1] = target: T1, Metabotropic glutamate receptor 4 (Homo sapiens, UniProt Q14833); assay: Positive allosteric modulation of human mGlu4 receptor expressed in CHO cells assessed as potentiation of glutamate-induced calcium mobilization relative to PHCCC; type: functional, cell-based
T1 sequence (Q14833 whole entry): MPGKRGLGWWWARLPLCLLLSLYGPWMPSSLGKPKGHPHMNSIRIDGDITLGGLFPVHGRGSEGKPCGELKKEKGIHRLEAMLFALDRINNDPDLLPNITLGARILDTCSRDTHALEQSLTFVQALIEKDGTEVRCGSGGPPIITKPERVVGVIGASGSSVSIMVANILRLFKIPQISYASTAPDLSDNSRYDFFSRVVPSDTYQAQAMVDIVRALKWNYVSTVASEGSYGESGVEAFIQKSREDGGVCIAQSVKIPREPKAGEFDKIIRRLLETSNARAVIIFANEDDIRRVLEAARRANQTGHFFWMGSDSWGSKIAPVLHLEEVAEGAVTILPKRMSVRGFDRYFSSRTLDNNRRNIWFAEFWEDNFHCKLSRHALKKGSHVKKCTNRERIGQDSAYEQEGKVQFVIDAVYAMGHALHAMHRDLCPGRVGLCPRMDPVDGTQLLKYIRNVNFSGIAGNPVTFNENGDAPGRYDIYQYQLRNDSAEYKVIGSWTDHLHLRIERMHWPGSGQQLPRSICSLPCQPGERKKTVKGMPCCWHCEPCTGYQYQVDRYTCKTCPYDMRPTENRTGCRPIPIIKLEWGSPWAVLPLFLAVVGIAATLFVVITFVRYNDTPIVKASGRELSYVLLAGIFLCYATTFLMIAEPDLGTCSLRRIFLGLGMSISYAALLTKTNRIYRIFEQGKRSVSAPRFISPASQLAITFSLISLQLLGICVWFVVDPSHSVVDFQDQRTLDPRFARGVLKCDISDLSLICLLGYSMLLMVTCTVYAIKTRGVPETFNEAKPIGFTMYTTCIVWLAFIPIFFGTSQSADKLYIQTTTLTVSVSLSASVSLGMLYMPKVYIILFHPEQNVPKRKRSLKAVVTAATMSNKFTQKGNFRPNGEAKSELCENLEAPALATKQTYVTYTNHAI
Procedure, shortened: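 Human mGlu4/Gqi5 CHO cells with an EC20 concentration of glutamate; compounds tested in 1:3 serial dilutions from 30 μM, in triplicate on one day. The maximal response elicited by each compound was divided by the response to the control PAM PHCCC measured on the same day.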

[2] = target: T1, Metabotropic glutamate receptor 4; assay: Positive allosteric modulation of human mGlu4 receptor expressed in CHO cells assessed as potentiation of glutamate-induced calcium mobilization at > 30 uM; type: functional, cell-based
[3] = target: T1, Metabotropic glutamate receptor 4; assay: Positive allosteric modulation of human mGlu4 receptor expressed in CHO cells assessed as potentiation of glutamate-induced calcium mobilization; type: functional, cell-based
Procedure, shortened: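 Human mGlu4 co-expressed with the chimeric G protein Gqi5 in CHO cells. Compounds were tested in the presence of an EC20 glutamate concentration as 1:3 serial dilutions starting at 30 μM. Values are the mean of triplicates run on one day. For % PHCCC, each compound's maximal response was divided by the response to the control PAM PHCCC measured that same day.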

[4] = Metabolic stability in human liver microsomes assessed as compound remaining after 60 mins; type: ADME, Microsome; settings: read-out: Stability
[5] = Metabolic stability in rat liver microsomes assessed as compound remaining after 60 mins; type: ADME, Microsome; settings: read-out: Stability
[6] = Fraction unbound in rat plasma; type: ADME, cell-free
[7] = species: Homo sapiens; assay: Fraction unbound in human plasma

SMILES	Emax [1] [%]	EC50 [2]	EC50 [3] [nM]	remaining at 1 h [4] [%]	remaining at 1 h [5] [%]	fraction unbound [6]	fraction unbound [7]
O=C(Nc1ccc(S(=O)(=O)N2CCc3ccccc32)cc1)c1ccccn1	12	Not Active	–	–	–	–	–
O=C(Nc1ccc(S(=O)(=O)Nc2cc(F)ccc2F)cc1)c1ccccn1	87.6	–	325	–	–	–	–
O=C(Nc1ccc(CS(=O)(=O)c2ccccc2Cl)cc1)c1ccccn1	46.5	–	2170	–	–	–	–
O=C(Nc1ccc(S(=O)(=O)NC2CCCCC2)cc1)c1ccccn1	63.1	–	1030	–	–	–	–
O=C(Nc1ccc(Cl)c(S(=O)(=O)Nc2ccccc2Cl)c1)c1ccccn1	54.9	–	731	11.9	0.05	–	–
O=C(Nc1ccc(S(=O)(=O)NC2CCC2)cc1)c1ccccn1	64.4	–	> 5000	–	–	–	–
O=C(Nc1ccc(S(=O)(=O)N2CCCC2)cc1)c1ccccn1	15.4	Not Active	–	–	–	–	–
COc1ccccc1NS(=O)(=O)c1ccc(NC(=O)c2ccccn2)cc1OC	112	–	132	1.3	0.05	0.127	0.003
O=C(Nc1ccc(S(=O)(=O)Nc2ccccc2F)cc1)c1ccccn1	91.7	–	206	–	–	–	–
O=C(Nc1ccc(S(=O)(=O)NC2CC2)cc1)c1ccccn1	23.7	–	> 10000	–	–	–	–
COCCNS(=O)(=O)c1ccc(NC(=O)c2ccccn2)cc1	22.1	–	> 10000	–	–	–	–
O=C(Nc1ccc(S(=O)(=O)Nc2ccccc2Cl)cc1)c1nccs1	79.4	–	77.4	0.84	1.2	0.001	0.001
O=C(Nc1ccc(S(=O)(=O)Nc2ccccc2Cl)cc1)c1ccncn1	103	–	478	–	–	–	–
O=C(Nc1ccc(S(=O)(=O)Nc2ccccc2Cl)cc1)c1ccccn1	88.2	–	27	0.02	0.02	0.003	0.001
O=C(Nc1ccc(S(=O)(=O)Nc2ccccc2Cl)cc1Cl)c1ccccn1	8.1	Not Active	–	–	–	–	–
O=C(Nc1ccc(S(=O)(=O)Nc2ccccc2Cl)cc1)c1ccsc1	54.2	–	269	–	–	–	–
O=C(Nc1ccc(S(=O)(=O)Nc2ccccc2Cl)c(Cl)c1)c1ccccn1	102	–	19.8	0.63	0.02	–	–
O=C(Nc1ccc(S(=O)(=O)Nc2ccccc2Cl)cc1)c1cccc(F)n1	90	–	122	–	–	–	–
Cc1cc(C)c(NS(=O)(=O)c2ccc(NC(=O)c3ccccn3)cc2)c(C)c1	60.5	–	159	–	25.8	0.003	0.001
O=C(Nc1ccc(S(=O)(=O)Nc2ccccc2)cc1)c1ccccn1	69.2	–	177	–	–	–	–
Cc1cc(C)c(NS(=O)(=O)c2ccc(NC(=O)c3ccco3)cc2)c(C)c1	52	–	5960	–	93.3	0.082	0.022
CC1CCN(S(=O)(=O)c2ccc(NC(=O)c3ccccn3)cc2)CC1	35.8	–	372	–	–	–	–
O=C(Nc1ccc(S(=O)(=O)NCC2CC2)cc1)c1ccccn1	70.2	–	> 5000	–	–	–	–
COc1cccc(C(=O)Nc2ccc(S(=O)(=O)Nc3ccccc3Cl)cc2)n1	8.6	Not Active	–	–	–	–	–
CN(c1ccccc1Cl)S(=O)(=O)c1ccc(NC(=O)c2nccs2)cc1	25.4	–	686	0.1	0.08	0.37	0.005
O=C(Nc1ccc(S(=O)(=O)Nc2ccc(Cl)c(C(F)(F)F)c2)cc1)c1ccccn1	19.5	Not Active	–	–	–	–	–
O=C(Nc1ccc(S(=O)(=O)Nc2ccc(F)c(Cl)c2)cc1)c1ccccn1	19.8	Not Active	–	–	–	–	–
O=C(Nc1ccc(S(=O)(=O)Cc2ccccc2Cl)cc1)c1ccccn1	46.3	–	–	–	–	–	–
CN(c1ccccc1Cl)S(=O)(=O)c1ccc(NC(=O)c2ccncn2)cc1	31.1	–	990	2.5	3.3	0.027	0.017
